A short description of data set [1]: Inhibition of wild-type Acinetobacter baumannii DNA topoisomerase-4 mediated supercoiled pBR322 DNA relaxation by ethidium bromide based agarose gel electrophoresis.
A short description of data set [2]: Inhibition of wild-type Escherichia coli DNA topoisomerase-4 mediated supercoiled pBR322 DNA relaxation by ethidium bromide based agarose gel electrophoresis.
For data set [3], the system named is Staphylococcus aureus. Description: Antibacterial activity against Staphylococcus aureus ATCC 29213 by CLSI broth microdilution method. In kind it is functional.
The subject of another data set is Escherichia coli. Put plainly: Antibacterial activity against wild-type Escherichia coli ATCC 25922 by CLSI broth microdilution method. The data set is classed as functional. (In general: Broth dilution looks for growth in wells or tubes with falling amounts of substance.)
The next data set has as its system Acinetobacter baumannii. Description: Antibacterial activity against fluoroquinolone-resistant Acinetobacter baumannii T6474 by CLSI broth microdilution method. The data set is classed as functional.
A further data set relates to Pseudomonas aeruginosa. Description: Antibacterial activity against Pseudomonas aeruginosa ATCC 27853 by CLSI broth microdilution method. The data set is classed as functional.
The nature of data set [4]: Inhibition of wild-type Escherichia coli DNA gyrase supercoiling activity using relaxed pBR322 DNA as substrate by ethidium bromide based agarose gel electrophoresis.
A short description of data set [5]: Inhibition of wild-type Acinetobacter baumannii DNA gyrase supercoiling activity using relaxed pBR322 DNA as substrate by ethidium bromide based agarose gel electrophoresis.
Data set [6] can be described thus: Inhibition of wild-type Pseudomonas aeruginosa DNA gyrase supercoiling activity using relaxed pBR322 DNA as substrate by ethidium bromide based agarose gel electrophoresis.
Data set [7] in a line: Inhibition of wild-type Pseudomonas aeruginosa DNA topoisomerase-4 mediated supercoiled pBR322 DNA relaxation by ethidium bromide based agarose gel electrophoresis.
In data set [8] the test system is Mus musculus. Put plainly: Dose normalized AUC in NMRI mouse at 10 mg/kg, iv by LC-MS/MS analysis. Conditions: in vivo. In kind it is ADME, organism-based.
Data set [9] is described as follows: Fraction unbound in NMRI mouse at 10 mg/kg, iv by rapid equilibrium dialysis. Conditions: plasma. In kind it is ADME, organism-based. A digest of the protocol:
(§1)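 Mice dosed iv at 10 mg/kg or sc at 120 mg/kg. AUC normalized to dose (μg·h/(mL·dose)). Unbound AUC derived using fraction unbound. Clearance, Vdss and terminal half-life also derived.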
In general terms: In equilibrium dialysis free small molecules cross a membrane that holds back macromolecules.

The subject of data set [10] is Mus musculus. Description: Dose normalized unbound AUC in NMRI mouse at 10 mg/kg, iv by LC-MS/MS analysis. In kind it is ADME, organism-based. The settings on record: in vivo. In outline:
as §1

Data set [11] in a line: Volume of distribution at steady state in NMRI mouse at 10 mg/kg, iv by LC-MS/MS analysis. In kind it is ADME, organism-based. The settings on record: in vivo, read-out: Vdss. In outline:
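Mice received a single dose of 10 mg/kg intravenously, or 120 mg/kg subcutaneously for one compound. Clearance, Vdss, half-life, unbound fraction and dose-normalized AUC were derived from plasma exposure.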

The nature of data set [12]: Terminal half-life in NMRI mouse at 10 mg/kg, iv by LC-MS/MS analysis. Conditions: in vivo, read-out: beta t1/2 (converted). In kind it is ADME, organism-based. A digest of the protocol: as §1
The test system of data set [13] is Staphylococcus aureus. Description: Antibacterial activity against methicillin-sensitive Staphylococcus aureus A-1178 by CLSI broth microdilution method. In kind it is functional.
Data set [14] deals with Staphylococcus aureus. Put plainly: Antibacterial activity against methicillin-sensitive Staphylococcus aureus A-1178 infected in cyclophosphamide-induced neutropenic NMRI mouse model assessed as log reduction in colony forming units in thighs at 40 mg/kg, sc treated 2 hrs post infection measured 22 hrs post dose. In kind it is functional. In outline: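 Neutropenic mouse thigh model infected with a methicillin-sensitive S. aureus strain, subcutaneous dosing. Thigh CFU measured 24 h post-infection (22 h post-treatment). Net log reduction given against CFU at treatment start.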

Data set [15] has as its system Staphylococcus aureus. Description: Antibacterial activity against methicillin/quinolone-resistant Staphylococcus aureus A-1171 by CLSI broth microdilution method. The data set is classed as functional.
The test system of data set [16] is Staphylococcus aureus. Description: Antibacterial activity against methicillin/quinolone-resistant Staphylococcus aureus A-1171 infected in cyclophosphamide-induced neutropenic NMRI mouse model assessed as log reduction in colony forming units in thighs at 40 mg/kg, sc treated 2 hrs post infection measured 22 hrs post dose. In kind it is functional. In outline:
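Neutropenic murine thigh infection with MRSA. A single subcutaneous dose of 40 mg/kg was given. Thigh CFU were counted 24 h postinfection (22 h post-treatment). The net change in bacterial load is given in log units relative to CFU at the start of treatment.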

Data set [17] relates to Klebsiella pneumoniae. Description: Antibacterial activity against Klebsiella pneumoniae ATCC 43816 by CLSI broth microdilution method. The data set is classed as functional.
The subject of data set [18] is Klebsiella pneumoniae. Put plainly: Antibacterial activity against Klebsiella pneumoniae ATCC 43816 infected in cyclophosphamide-induced neutropenic NMRI mouse model assessed as reduction in colony forming units in thighs at 30 mg/kg, sc treated 2 hrs post infection measured 5.5 hrs post dose. The data set is classed as functional, organism-based. A digest of the protocol:
(§2)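 Neutropenic murine thigh infection with a K. pneumoniae strain, single subcutaneous dose. Thigh CFU read 7.5 h post-infection (5.5 h after treatment, covering the dosing interval). Net log change computed against CFU at start of treatment.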

The subject of data set [19] is Klebsiella pneumoniae. Put plainly: Antibacterial activity against Klebsiella pneumoniae ATCC 43816 infected in cyclophosphamide-induced neutropenic NMRI mouse model assessed as log reduction in colony forming units in thighs at 90 mg/kg, sc treated 2 hrs post infection measured 5.5 hrs post dose. The data set is classed as functional. In outline: as §2

Active and inactive are the calls of the source.

Data on 1 compound can be found in ChEMBL document CHEMBL4049439, “Synthesis and Characterization of Tetrahydropyran-Based Bacterial Topoisomerase Inhibitors with Antibacterial Activity against Gram-Negative Bacteria” (J Med Chem, 2017).

As usually defined, the IC50 is the concentration at which inhibition is half-maximal. A word on the MIC: it is the smallest concentration in the dilution series that meets the test's criterion for growth inhibition. Usually fraction unbound stands for free concentration divided by total concentration.

With `COc1ccc2ncc(F)c(CC(N)[C@@H]3CC[C@@H](NCc4ccc5c(n4)NC(=O)CO5)CO3)c2n1` (mixture of isomers), the IC50 in [1] stood at 30 nM; in data set [2], 30 nM; in data set [4], 125 nM; in data set [5], 125 nM; in data set [6] it was 30 nM; in [7] it was 30 nM. In addition, the MIC against Staphylococcus aureus [3] was 0.03 µg/mL; against Escherichia coli it was 0.25 µg/mL; against Acinetobacter baumannii, 0.25 µg/mL; against Pseudomonas aeruginosa, 4 µg/mL; in the data set with Staphylococcus aureus [13], 0.06 µg/mL; in the data set on Staphylococcus aureus [15] it was 0.03 µg/mL. For the same compound, the MIC in the data set with Klebsiella pneumoniae [17] was 0.125 µg/mL. The compound also registered an AUC/dose in the data set with Mus musculus [8] of 260 ng·h/mL. Further, the unbound share (fraction unbound) in data set [9] came to 0.154. Further, the fAUC/dose in the data set with Mus musculus [10] came to 40 µg·h/mL. Also, the Vd in data set [11] worked out at 6 L/kg. The half-life in data set [12] was 1.2 h. Further, the Activity is 2 log10CFU in the data set with Staphylococcus aureus [14], 1 log10CFU in the data set on Staphylococcus aureus [16] and 1 log10CFU with Klebsiella pneumoniae [19]. In addition, in the data set with Klebsiella pneumoniae [18], the result was inactive.
